Assay results: BindingDB's records for doi:10.1016/j.bmc.2007.11.023 (2008)

Molecular target: Mitochondrial complex I; NADH oxidoreductase (Bos taurus, UniProt P25708+P52505)
Assay: Inhibition of NADH-ubiquinone oxidoreductase assessed as NADH oxidase activity in bovine heart submitochondrial particles
Procedure, shortened: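 Bovine heart submitochondrial particles (sonicated mitochondria isolated by differential centrifugation) in air-saturated 75 mM sodium potassium phosphate, pH 7.4, with 1 mM each EDTA and MgCl2, at 30 °C and 42–219 µg/mL protein. Compounds added in methanol (≤2% v/v) and preincubated 4 min. The reaction is started with 0.16 mM NADH (final). Oxidation is followed over 4 min as A340 decrease. Means of 2–4 independent experiments.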

Mitochondrial complex I; NADH oxidoreductase, sequence (P25708 21-464 limits assumed, other chains not shown): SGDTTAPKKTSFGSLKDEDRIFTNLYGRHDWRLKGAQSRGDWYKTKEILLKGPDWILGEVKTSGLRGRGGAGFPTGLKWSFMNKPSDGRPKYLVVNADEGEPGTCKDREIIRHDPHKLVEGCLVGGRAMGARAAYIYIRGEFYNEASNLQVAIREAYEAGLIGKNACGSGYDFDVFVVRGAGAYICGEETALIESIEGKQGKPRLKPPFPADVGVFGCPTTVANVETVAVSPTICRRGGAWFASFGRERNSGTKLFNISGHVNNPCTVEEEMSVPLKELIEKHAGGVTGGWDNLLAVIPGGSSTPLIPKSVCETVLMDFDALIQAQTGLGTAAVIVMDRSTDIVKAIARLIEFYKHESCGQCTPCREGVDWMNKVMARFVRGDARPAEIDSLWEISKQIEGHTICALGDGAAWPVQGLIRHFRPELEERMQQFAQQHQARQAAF

Row | Structure (SMILES) | IC50 [µM]
1 | CCCC1C(=O)C(C)(O)C(=O)N=C1C=CC(C)C/C=C/C(C)C (configuration not stated) [IROMYCIN F] | > 25.3
2 | CCCC1(O)C(=O)C(C)C(=O)N=C1C=CC(C)C/C=C/C(C)C (configuration not stated) [IROMYCIN E] | > 25.3
